The molecules below were run against T1, Stromelysin-1 (Homo sapiens, UniProt P08254) (assay: Inhibition activity against recombinant human stromelysin (Matrix metalloprotease-3)).
T1 sequence (P08254 whole entry): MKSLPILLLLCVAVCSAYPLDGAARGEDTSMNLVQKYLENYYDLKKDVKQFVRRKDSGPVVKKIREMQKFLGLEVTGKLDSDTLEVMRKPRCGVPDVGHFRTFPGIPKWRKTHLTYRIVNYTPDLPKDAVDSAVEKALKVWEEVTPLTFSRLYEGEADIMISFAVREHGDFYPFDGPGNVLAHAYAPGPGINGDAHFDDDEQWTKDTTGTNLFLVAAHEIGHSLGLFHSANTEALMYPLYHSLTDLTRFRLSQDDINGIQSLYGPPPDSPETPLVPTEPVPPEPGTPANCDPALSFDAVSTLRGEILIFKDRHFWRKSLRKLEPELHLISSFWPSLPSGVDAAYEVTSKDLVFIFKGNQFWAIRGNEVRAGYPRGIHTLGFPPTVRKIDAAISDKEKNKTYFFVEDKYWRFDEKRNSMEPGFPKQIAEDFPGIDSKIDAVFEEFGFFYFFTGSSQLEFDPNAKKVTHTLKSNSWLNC

| Ki | Structure (SMILES) |
| --- | --- |
| 92 nM | COc1ccc(S(=O)(=O)N(Cc2ccccc2)C(C(=O)NO)C(C)C)cc1 (stereo not drawn) |
| 36 nM | COc1ccc(S(=O)(=O)N(Cc2ccccc2)[C@H](C)C(=O)NO)cc1 |
| 141 nM | COc1ccc(S(=O)(=O)N(Cc2ccccc2)[C@@H](C)C(=O)NO)cc1 |
| 61 nM | COc1ccc(S(=O)(=O)N(CC(=O)NO)CC2CCCCC2)cc1 |
| 71 nM | COc1ccc(S(=O)(=O)N(Cc2ccccc2)C(Cc2ccccc2)C(=O)NO)cc1 (stereo not drawn) |
| 86 nM | COc1ccc(S(=O)(=O)N(Cc2ccccc2)C(C)C(=O)NO)cc1 (stereo not drawn) |
| 104 nM | COc1ccc(CN(CC(=O)NO)S(=O)(=O)c2ccc(OC)cc2)cc1 |
| 70 nM | COc1ccc(S(=O)(=O)N(CC(=O)NO)Cc2ccccc2)cc1 |
| 4400 nM | COc1ccc(S(=O)(=O)NCC(=O)NO)cc1 |
| 23 nM | COc1ccc(S(=O)(=O)N(Cc2ccccc2)[C@H](CC(C)C)C(=O)NO)cc1 |
| 29 nM | COc1ccc(S(=O)(=O)N(Cc2ccccc2)[C@H](Cc2ccccc2)C(=O)NO)cc1 |
| 34 nM | COc1ccc(S(=O)(=O)N(Cc2ccccc2)[C@@H](C(=O)NO)C(C)C)cc1 |
| 134 nM | COc1ccc(S(=O)(=O)N(CC(=O)NO)Cc2ccc3ccccc3n2)cc1 |
| 94 nM | COc1ccc(S(=O)(=O)N(CCC(C)C)CC(=O)NO)cc1 |

| Structure (SMILES) | Ki |
| --- | --- |
| CC(C)CN(CC(=O)NO)S(=O)(=O)c1ccc(N(C)C)cc1 | 4400 nM |

The molecules below were run against T1, Stromelysin-1 (assay: Inhibition activity against recombinant human stromelysin (Matrix metalloprotease-3) (Inactive)).
In short: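 Substance P (0.5 mM) cleaved by recombinant human stromelysin (8 μg, 2 units) for 30 min at 37 °C with test compound diluted from 10 mM stock into assay buffer. Reaction stopped with 10 mM EDTA. Substance P 7-11 fragment quantified by RP-8 HPLC. IC50 versus inhibitor-free control, mean of two independent measurements. Ki derived from mean IC50 by Waley's method.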

| Ki | Structure (SMILES) |
| --- | --- |
| Not Active | CC(C)CN(CC(=O)NO)S(=O)(=O)c1ccc([N+](=O)[O-])cc1 |
| Not Active | CC(C)CN(CC(=O)NO)S(=O)(=O)c1ccc(S(C)(=O)=O)cc1 |
| Not Active | CC(C)CN(CC(=O)NO)S(=O)(=O)c1ccc(C(C)(C)C)cc1 |
